High-throughput results from PubChem.
EWS-Fli inh: EWS/Fli-driven NR0B1 reporter inhibitors, primary screen, A673 cells, NR0B1 luciferase, luminescence, MLPCN library. viability-normalised. inhibition, % at 12.6 µM. 350,000 compounds, 0.67% hits;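 active means mean inhibition of at least 50% after viability correction, with every replicate also passing that limit; inconclusive means mean reaches 50% but only one of two replicates passes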;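 further: firefly luciferase signal divided by Alamar Blue viability fluorescence both relative to DMSO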
PAX8 inh HTS: inhibitors of PAX8-driven TPO luciferase reporter, primary screen, RMG-I cells, single concentration. inhibition, % at 12.6 µM. 360,000 compounds, 1.2% hits. SteadyGlo, 24 h. AID 652154, 2013;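 active means mean replicate inhibition at least 60% with every replicate also reaching 60%; inconclusive means only one of the two criteria is met; inactive means mean below 60% and not all replicates reaching 60%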;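 further: luciferase light reporting Pax8 driven TPO promoter activity; plate controls were median of neutral control wells for no effect and mitoxantrone controls for full effect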
AF4-AF9 inh: inhibitors of AF4 peptide binding to AF9, primary screen, biochemical, AlphaScreen, biotin-AF4 peptide, FLAG-AF9, single point. Protein AF-9 (Homo sapiens), P42568. inhibition, % at 10 µM. 350,000 compounds, 0.47% hits. AID 651704, 2012;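 active means every replicate reaching a set inhibition limit, whatever the replicate mean, cut at about 25% in these data; inconclusive means mean inhibition reaches that limit but some replicates miss it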;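 further: 0% = plate neutral control median and 100% = total signal loss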
Target sequence (P42568 whole entry, looked up): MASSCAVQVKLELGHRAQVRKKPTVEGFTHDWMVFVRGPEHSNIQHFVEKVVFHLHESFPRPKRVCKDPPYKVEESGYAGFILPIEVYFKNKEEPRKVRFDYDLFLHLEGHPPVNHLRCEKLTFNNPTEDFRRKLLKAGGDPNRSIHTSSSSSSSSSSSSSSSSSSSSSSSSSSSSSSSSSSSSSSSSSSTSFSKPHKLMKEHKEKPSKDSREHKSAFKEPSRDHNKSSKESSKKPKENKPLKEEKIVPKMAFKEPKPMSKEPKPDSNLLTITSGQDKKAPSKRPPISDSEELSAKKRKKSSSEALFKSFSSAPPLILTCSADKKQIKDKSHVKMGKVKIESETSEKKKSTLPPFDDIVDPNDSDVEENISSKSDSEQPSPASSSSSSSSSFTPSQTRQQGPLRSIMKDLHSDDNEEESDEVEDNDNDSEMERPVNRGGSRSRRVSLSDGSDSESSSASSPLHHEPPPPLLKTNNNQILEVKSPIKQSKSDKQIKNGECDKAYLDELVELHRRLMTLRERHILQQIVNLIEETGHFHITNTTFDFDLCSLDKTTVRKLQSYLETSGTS
FN deposit inh: inhibitors of fibronectin matrix deposition, primary screen, AH1F cells, Alexa488-fibronectin fluorescence, plate reader; AH1F fibroblasts, overnight; inhibition, % at 12.6 µM; 350,000 compounds, 0.086% hits;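 active means mean inhibition across replicates of 30% or more, regardless of how many single replicates reach that level; inconclusive means mean under 30% yet at least half of replicates reach 30%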;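 further: positive control wells lacked labelled fibronectin entirely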
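material = AH1F fibroblast monolayer depositing Alexa488-labelled fibronectin into matrix | amount = 10000 AH1F cells/well | buffer or medium = DMEM plus 2% serum, read in PBS | incubation = 1 h cell adhesion before compound, then overnight fibronectin incubation | detection = fluorescence at 485 nm excitation, 525 nm emission | evaluation = percent inhibition as loss of matrix-bound fibronectin fluorescence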
HIV Env fusion: inhibitors of HIV-1 Env-driven cell-cell fusion, primary screen, HeLa-JRFL effector, CEM21 target cells, luciferase | inhibition, % at 12.3 µM | 360,000 compounds, 1.1% hits;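 active means mean replicate inhibition score of at least 50 and every replicate individually at or above 50; inconclusive means only one of the two criteria met; inactive means mean below 50 and not all replicates reaching 50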;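 further: 0% = plate neutral controls and 100% = maraviroc near 300 nM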
Glyco luc inh: increase of ERlucT glycosylation luciferase signal, primary screen, N-linked glycosylation inhibitor project, D54 ERlucT cells, luminescence, set 2; D54 ERlucT glycosylation luciferase reporter, 24 h; percent of 100 nM tunicamycin response; reporter increase, % at 12.5 µM; 360,000 compounds, 0.23% hits; AID 588692, 2011;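 active means mean luciferase reporter signal, scaled so untreated is 0 and the glycosylation-blocking control 100, at or above a set limit in every replicate; inconclusive means mean reaches the limit but not every replicate does; inactive means mean below the limit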;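 further: luciferase carries N-glycosylation sites so blocking glycosylation raises the light; 0% = median of neutral control wells and 100% = median of 100 nM tunicamycin wells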
* marks the source's active call; other numbers are inactive results; ? = inconclusive; nt = no result given; [ ] = another dose, or the depositor's remark. Shown are actives, neighbours in structure and some others; about 2.5% of the full set was active somewhere.

SMILES	EWS-Fli inh	PAX8 inh HTS	AF4-AF9 inh	FN deposit inh	HIV Env fusion	Glyco luc inh
CC(=C/c1ccccc1)/C=N/n1c(-c2ccncc2)n[nH]c1=S	0.1	-40.7	-8.8	2.6	64.3*	-9.6
CO[C@@H]1CN(C)C(=O)c2cc(NC(=O)Nc3cccc(F)c3)ccc2OC[C@@H](C)N(C(=O)Nc2cccc(F)c2)C[C@H]1C	-0.4	nt	1.1	0.7	nt	nt
CCOC1=C2[C@H](c3ccccc3Cl)N(S(=O)(=O)c3ccc(C)cc3)C[C@H]2C(C#N)(C#N)C(C#N)(C#N)C1	-10.3	-8.2	-0.1	-4.2	23.6	9.8
CSCCC(NS(=O)(=O)c1ccc2c(c1)OCCO2)C(=O)N(C)Cc1ccc(C)cc1 (stereo not drawn)	-8.1	16.3	2.1	nt	18.7	-3.0
O=C(c1ccc(Cl)c(Cl)c1)N1CCC(=O)N(C(COCc2cccc(C(F)(F)F)c2)Cc2ccccc2)CC1 (stereo not drawn)	12.0	20.2	nt	10.9	79.8*	2.1
COC(=O)/C(C#N)=C/c1ccc(OC(=O)c2ccccn2)cc1	51.6*	0.6	2.0	nt	-4.4	3.3
C[C@@H]1CCCCO[C@@H](CN(C)S(=O)(=O)c2ccc(Cl)cc2)[C@@H](C)CN([C@@H](C)CO)C(=O)c2cc(NS(=O)(=O)c3ccc(F)cc3)ccc2O1	3.0	50.9	-5.4	6.0	-4.9[16.7 µM]	nt
Cc1ccc(S(=O)(=O)N(C)C[C@H]2OCCCC[C@@H](C)Oc3ccc(NS(=O)(=O)c4ccc(F)cc4)cc3C(=O)N([C@H](C)CO)C[C@H]2C)cc1	31.7	59.7	1.1	2.7	-13.6[16.7 µM]	nt
CCCCNC(=O)N(O)C1N(/N=C/c2ccco2)C(=S)SC1(C)C (stereo not drawn)	-8.2	-7.7	-1.7	-0.1	-5.9	-0.3
COCCN(CC(=O)NC1CCCCC1)C(=O)/C=C/C(=O)c1ccc(OC)cc1O	39.1	91.5*	-0.8	12.2	-184.4	-20.5
Cc1ccc(C)c(OCC(O)CN2CCC(Cc3ccccc3)CC2)c1 (stereo not drawn)	30.6	6.2	1.9	-4.2	55.5*	2.6
O=C(C[C@H]1CC[C@H]2[C@@H](COC[C@H](O)CN2S(=O)(=O)c2ccc(F)cc2)O1)NCC1CCCCC1	-5.3	7.0	28.4*	-11.3	6.4[16.7 µM]	nt
Cc1cc(C(=O)N/N=C/c2c3ccccc3cc3ccccc23)n[nH]1	45.3	-9.8	4.1	17.4	0.4	45.3*
COCC(=O)Nc1ccc2c(c1)C(=O)N(C)C[C@@H](OC)[C@@H](C)CN(C(=O)c1ccccn1)[C@H](C)CO2	-0.4	2.4	3.2	-3.9	nt	nt
COCCn1c(N)c(C#N)c2nc3ccccc3nc21	nt	nt	nt	nt	-84.9	9.5
O=C(c1cn(Cc2ccccc2)nc1-c1ccccc1)N1CCN(c2ccccn2)CC1	53.9*	13.7	1.3	0.5	-47.2	50.9*
COc1ccc(C(=O)CSc2nnc(Cn3cnc4ccccc43)o2)cc1	nt	-12.0	nt	5.9	105.9*	-0.3
O=C(CSc1nnc(COc2ccc(Cl)cc2)o1)N(c1ccccc1)C1CCS(=O)(=O)C1 (stereo not drawn)	7.0	36.8	-2.0	1.7	65.4*	-1.8
C/C=C/c1cnc2c(c1)C(=O)N([C@@H](C)CO)C[C@@H](C)[C@@H](CN(C)C(=O)C1CCC1)O2	-23.4	nt	nt	-3.1	-11.7[16.7 µM]	nt
C[C@H]1CN([C@@H](C)CO)C(=O)c2cc(NS(=O)(=O)c3ccccc3)ccc2O[C@H]1CN(C)Cc1ccc2c(c1)OCO2	2.4	11.4	-0.5	2.1	27.4[16.7 µM]	nt
COC(=O)C(NC(=O)c1ccccc1C)(Nc1ncc(S(=O)(=O)c2ccc([N+](=O)[O-])cc2)s1)C(F)(F)F (stereo not drawn)	nt	nt	nt	0.7	?	0.1
COCCSc1nnc(NC(=O)CS(=O)(=O)c2ccc(C)cc2)s1	7.9	-1.8	0.3	-6.3	3.9	0.0
Cc1cc([N+](=O)[O-])nn1Cc1ccc(C(=O)N/N=C/c2ccc(O)cc2O)cc1	nt	62.6*	nt	0.9	24.8	-3.0
O=C(NCCCN1CCOCC1)C(=O)N/N=C/c1c2ccccc2cc2ccccc12	nt	71.9*	nt	7.8	-334.0	0.1
Cc1ccc(C(C(=O)NC2CCCC2)N(Cc2ccc(F)cc2)C(=O)c2snc(C(N)=O)c2N)o1 (stereo not drawn)	13.3	3.8	5.3	1.1	64.8*	-3.6
SMILES	EWS-Fli inh	PAX8 inh HTS	AF4-AF9 inh	FN deposit inh	HIV Env fusion	Glyco luc inh
O=C([O-])c1ccccc1-[n+]1c(-c2ccccc2)cc(-c2ccccc2)cc1-c1ccccc1	-1.7	85.2*	13.5	-4.4	0.2	2.4
COc1ccc([C@@H]2[C@@H]3C(=O)N(C(C)(C)C)C(=O)[C@@H]3[C@]3(C)C(=O)N(c4cccc(Br)c4)C(=O)N23)cc1	nt	nt	nt	nt	nt	-1.0
Cc1ccc(S(=O)(=O)N2CCC(=O)N(CCOCc3ccc(Cl)cc3)CC2)cc1	15.6	-0.6	-13.8	0.2	56.4*	-1.0
COc1ccc(-c2ccc3c(c2)[C@@H]2[C@@H](CCN2C(=O)NC2CCCCC2)[C@@H](CO)N3C)cc1	-3.8	84.8*	7.1	-4.8	nt	nt
C[C@H](CO)N1C[C@H](C)[C@@H](CN(C)C(=O)C2CCCCC2)OCCCC[C@H](C)Oc2ccc(NC(=O)Nc3ccc(C(F)(F)F)cc3)cc2C1=O	9.1	nt	-0.7	0.3	-7.8[16.7 µM]	nt
O=S(=O)(c1ccc(Cl)cc1)N1CCC(n2cnc3cc(C(F)(F)F)ccc32)CC1	nt	nt	nt	3.0	63.8*	-4.8
C[C@H](CO)N1C[C@H](C)[C@@H](CN(C)Cc2ccc(C(=O)Nc3ccccc3N)cc2)Oc2ccc(N(C)C)cc2C1=O	?	29.5	11.6	-10.1	15.4[16.7 µM]	nt
C[C@H]1CN([C@@H](C)CO)C(=O)c2cc(NS(C)(=O)=O)ccc2O[C@H]1CN(C)S(=O)(=O)c1ccc(Cl)cc1	-1.1	nt	nt	nt	?	nt
Fc1ccc2cc(CCO[C@H]3CCCCO3)ncc2c1	33.2	-187.6	-4.2	-5.4	-53.2	-14.3
O=c1[nH]c(CN2CCN(c3ccccc3O)CC2)nc2scc(-c3ccccc3Cl)c12	14.9	22.1	2.4	9.6	3.3	-4.8
CCNC(=O)C[C@H]1CC[C@@H]2[C@H](COC[C@H](O)CN2C(=O)Nc2ccc3c(c2)OCO3)O1	-88.0	-60.4	1.1	-3.2	nt	nt
COc1ccccc1CN1C[C@@H]2N[C@H](C1)C2c1ccc(/C=C/c2ccccc2)cc1 (stereo partly drawn)	-14.5	-2.0	29.9*	-15.1	nt	nt
COc1ccc(C(=O)COC(=O)c2ccc(OC)c(OC)c2)cc1OC	nt	nt	nt	nt	nt	0.0
O=C(c1ccncc1)N1C[C@H]2[C@@H](c3ccccc31)[C@@H](CO)N2C(=O)Nc1ccc(F)cc1	11.5	-1.4	-1.7	nt	nt	nt
CCOc1cc(-c2cn(S(=O)(=O)c3cccc4nsnc34)nc2N)cc(OCC)c1OCC	nt	nt	nt	-1.4	65.9*	-10.4
